Rin1 Abl inh – human Rin1-Abl interaction inhibition; 360,000 compounds, 0.4% hits; P00519+Q13671; TR-FRET Rin1/Abl binding, biochemical; AID 588664; inhibition, % at 7.35 µM; in the data active = inhibition above about 5%, passing the limit was not always enough
PREPL inh – inhibitors of human prolyl oligopeptidase-like enzyme PREPL | Q4J6C6 | recombinant PREPL, fluorescence polarization activity-based probe | inhibition, % at 5.96 µM | 320,000 compounds, 0.68% hits | AID 2751; in the data active = inhibition above about 43%;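 also: 0% = enzyme with DMSO and 100% = wells lacking enzyme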
UBC13 inh – blocks human UBC13 polyubiquitin chain formation | P61088 | TR-FRET | inhibition, % at 20 µM | 330,000 compounds, 0.47% hits; in the data active = inhibition above about 45%, passing the limit was not always enough
RBBP9 inhibitor – human RBBP9 hydrolase inhibition; O75884; recombinant RBBP9, FP-Rh probe fluorescence polarization; inhibition, % at 7.94 µM; 220,000 compounds, 0.2% hits;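 active = inhibition above the campaign mean of all tested compounds plus 3 SD, cut at about 14% in these data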;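 also: plate controls were DMSO wells with RBBP9 for no effect and wells lacking RBBP9 protein for full effect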
Target sequence (O75884 whole entry, looked up): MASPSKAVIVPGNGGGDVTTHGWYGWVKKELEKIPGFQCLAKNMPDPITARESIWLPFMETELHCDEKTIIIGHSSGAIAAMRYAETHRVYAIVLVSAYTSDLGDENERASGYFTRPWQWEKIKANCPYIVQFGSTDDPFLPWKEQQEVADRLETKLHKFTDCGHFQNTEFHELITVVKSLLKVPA
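Assay system: recombinant human RBBP9; Reagent: Serine-hydrolase probe FP-Rh, 375 nM pre-mixing; Doses: 7.94 µM single dose, 0.794% DMSO; Incubation: 30 min then 45 min, 25 °C; Detection: fluorescence polarization (mP), excitation 525 nm, emission 598 nm; Evaluation: percent inhibition from mP, scaled between DMSO and no-protein wells.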
ALR H2O2 inh – blocks human ALR sulfhydryl oxidase activity | 290,000 compounds, 3.8% hits | purified ALR, DTT oxidation, H2O2 HRP-luminol luminescence | P55789 | inhibition, % (concentration not given with the values);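 active = mean replicate inhibition above about 79%, with every replicate also reaching it, limit read from the data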
Target sequence (P55789 whole entry, looked up): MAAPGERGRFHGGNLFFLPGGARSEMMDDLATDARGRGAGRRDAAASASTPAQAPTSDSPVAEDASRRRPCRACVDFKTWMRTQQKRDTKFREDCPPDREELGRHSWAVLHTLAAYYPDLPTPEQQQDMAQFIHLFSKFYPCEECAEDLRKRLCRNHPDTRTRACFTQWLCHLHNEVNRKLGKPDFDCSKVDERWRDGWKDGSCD
SUMO HTRF inh – SUMOylation inhibition | inhibition, % at 35 µM | AID 2006 | HTRF SUMOylation assay, SAE1/SAE2 + UBC9, in vitro | 290,000 compounds, 0.36% hits; in the data active = inhibition above about 50%, passing the limit was not always enough
Target sequence (P63279 whole entry, looked up): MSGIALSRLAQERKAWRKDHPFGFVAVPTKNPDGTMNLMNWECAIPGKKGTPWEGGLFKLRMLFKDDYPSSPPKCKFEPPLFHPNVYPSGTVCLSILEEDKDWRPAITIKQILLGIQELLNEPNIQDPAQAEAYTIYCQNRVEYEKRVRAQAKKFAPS
Starred values were filed as active, the others as inactive; ? = inconclusive; . = not tested or not shown. This is a sample that favours compounds with a hit; in the whole collection about 4.3% have one here.

SMILES | Rin1 Abl inh | PREPL inh | UBC13 inh | RBBP9 inhibitor | ALR H2O2 inh | SUMO HTRF inh
C=CCNc1nc(C(=O)OCC(=O)c2ccc(Cl)cc2)cs1 | 2 | -9 | -12 | . | 98* | .
COC(=O)c1ccc(Cn2nnc3c(=O)[nH]c(C4CCN(S(=O)(=O)c5ccc(F)cc5)CC4)nc32)cc1 | 5 | 8 | 8 | . | 1 | -12
Cc1ccc(C2=NNC(=O)C(P(=O)(c3ccccc3)c3ccccc3)C2)cc1 (centres undefined) | -1 | 0 | -1 | -7 | -1 | -5
CCOc1ccc(-c2csc(NC(=O)CSC3=NC(=O)CN3C(C)=O)n2)c2ccccc12 | 0 | -1 | 10 | -7 | 99* | -9
CCNC(=O)C1(C)CCCN(C(=O)c2ccc(C(F)(F)F)nc2C)C1 (centres undefined) | -2 | . | . | . | . | .
CCCCCCCc1c(C)nc(N2CCOCC2)[nH]c1=O | 1 | 1 | 9 | 1 | -7 | 8
CC(/C=N/n1c(-c2cc(C)[nH]n2)n[nH]c1=S)=C\c1ccco1 | 2 | -5 | -9 | 3 | 98* | 15
O=C(Nc1ccccc1N1CCCCC1)c1cnccn1 | -2 | 12 | 5 | -1 | 97* | 5
Cc1nnc(SCC(=O)Nc2cc(S(C)(=O)=O)ccc2Cl)n1Cc1ccccc1 | 2 | 19 | -2 | . | . | -6
COc1ccc(CNc2ncc(-c3cccc([N+](=O)[O-])c3)n2C)c(OC)c1OC | -1 | 3 | ? | . | 98* | 5
C#CCNc1cc(-c2ccccc2)nc2ncnn12 | 0 | 14 | 0 | -12 | -5 | 15
CC[C@H](C)Cc1cn([C@@H](CCCN=C(N)N)C(=O)NCCCCCCCCCCC(=O)N2CCNCC2)nn1 | 8 | 18 | 40 | . | -5 | .
Cc1ccccc1NC(=O)CSc1nc2[nH]c(=O)cc(O)c2s1 | -2 | . | -9 | . | . | .
Cn1ncc([N+](=O)[O-])c1C(=O)Nc1ccccc1 | 1 | 19 | -8 | . | . | 9
COc1ccc2c(c1OC)C[N+]1([O-])CCc3cc4c(cc3C1C2)OCO4 (centres undefined) | 1 | 11 | -1 | . | . | -24
COc1ccc(N2CCC(CNC(=O)Nc3cccc(OC)c3)C2)cc1 (centres undefined) | -3 | 16 | -2 | 2 | 82* | -16
CC1(C)CC2(CC(C)(C(=O)CSc3nc4ccccc4s3)OC2=O)C(=O)O1 (centres undefined) | 4 | 18 | 2 | -3 | 91* | 2
COc1ccc2c(C)c(C(=O)NCC(C)O)oc2c1OC (centres undefined) | 2 | -2 | 6 | -10 | -10 | 59*
O=C(Nc1cccc(Cl)c1)Nn1cnnc1 | 1 | -3 | -3 | 0 | 8 | 51*
C[C@@H]1O[C@@H](OC[C@@H]2O[C@H](Oc3c(-c4ccc(O)cc4)oc4cc(O)cc(O)c4c3=O)[C@@H](O)[C@H](O)[C@H]2O)[C@H](O)[C@H](O)[C@H]1O | 0 | 0 | 7 | . | 80* | .
Cc1nn(C)cc1C(=O)/C=C/c1ccc([N+](=O)[O-])cc1 | 5 | -4 | -3 | -2 | 84* | 3
COc1ccc(-c2cc3c(c4c2ccn4C)C2CCC3C2)cc1OC (centres undefined) | -11 | . | . | . | . | .
COc1ccc(/C=N/NC(=O)c2ccccc2F)cc1CN1CCN(c2ccc(F)cc2)CC1 | -3 | -11 | . | -1 | 36 | 6
COc1ccc(-c2cn[nH]c2N)cc1OC | 2 | 7 | -3 | -10 | 99* | -4
Cc1ccc(C2=Nn3c(COc4ccc(Cl)cc4)nnc3SC2CC(=O)O)cc1 (centres undefined) | 3 | -12 | -1 | . | 98* | 0
SMILES | Rin1 Abl inh | PREPL inh | UBC13 inh | RBBP9 inhibitor | ALR H2O2 inh | SUMO HTRF inh
COc1ccc(-n2nnc3c(SC(C(C)=O)C(=O)N(C)C)ncnc32)cc1 (centres undefined) | -1 | 1 | -20 | . | 38 | -7
N#C/C(=C\c1ccc(O)c(O)c1)C(=O)N1CCCC1 | 0 | -1 | -15 | -2 | 100* | 9
C[C@@H]1CN([C@H](C)CO)C(=O)c2cc(C3=CCCCC3)cnc2O[C@@H]1CN(C)Cc1ccccc1C(=O)O | 0 | . | . | . | . | .
O=c1oc2ccccc2cc1-c1csc(NN=C2CCCCC2)n1 | -3 | 19 | 4 | -6 | 87* | 23
O=c1c2sccc2nc(SCc2cc(=O)n3ccccc3n2)n1Cc1ccccn1 | . | -1 | 0 | -2 | -3 | 9
COc1ccc(S(=O)(=O)N2CCCC(C(=O)NCCN3CCOCC3)C2)cc1C (centres undefined) | 0 | 11 | -1 | . | 4 | -2
COC(=O)CCC/C=C1/SCC(NC(=O)c2ccccc2)C1NC(C)=O (centres undefined) | 4 | 5 | -8 | -1 | 6 | 1
Cc1ccc(C)c(-n2c(-c3csc(C)c3)n[nH]c2=S)c1 | 0 | 12 | 1 | -6 | 30 | 13
CNC(=O)C[C@H]1C(=O)N(CCc2ccccc2)C[C@@H]1c1ccc(OC)cc1 | 0 | . | . | . | . | .
CS/C(=N\S(=O)(=O)c1cccs1)NC(=O)CSc1nc2ccccc2s1 | 4 | 19 | -9 | -7 | 98* | -1
Cc1cc(C)nc(NC(=O)CSc2nc3ccccc3s2)n1 | 1 | 2 | -5 | -10 | -12 | 5
c1ccc(-c2cc(-c3ccccc3)ncn2)cc1 | -1 | 6 | 6 | . | 2 | .
Nc1ccc2nc(-c3ccc(-c4nc5ccc(N)cc5[nH]4)cc3)[nH]c2c1 | . | 20 | 23 | . | 99* | 62*
COc1cc(C)c(C(=O)Oc2cc(C)c(C(=O)O)c(O)c2C)c(OC)c1C | 3 | 16 | -10 | -7 | 89* | 21
CC(Oc1ccc(Cl)cc1)C(=O)N(C)CC(=O)Nc1ccc(N2CCOCC2)cc1 (centres undefined) | -2 | 3 | 10 | . | 93* | 5
COc1ccccc1NC(=O)CC(=O)Nc1ccccc1OC | 1 | -2 | 19 | . | -5 | 2
COC(=O)c1sc(N2C(=O)C(=O)/C(=C(/O)c3ccccc3)C2c2ccco2)nc1C (centres undefined) | 0 | 8 | -5 | -4 | 90* | 8
O=C(Cn1c(=O)oc2cc(S(=O)(=O)N3CCc4ccccc43)ccc21)NC1CCCC1 | 0 | -4 | -10 | -9 | 96* | 14
COc1ccc(Br)cc1C(=O)Nc1ccc(O)cc1 | -1 | 12 | 0 | -4 | 99* | 23
c1csc(CNc2nc(Oc3ccncc3)c3sccc3n2)c1 | -2 | . | . | . | . | .
O=C1CCCCC1CCc1ccncc1 (centres undefined) | 5 | . | . | . | . | .
COc1ccc2c(c1O)-c1ccccc1CCN(C)C2 | -3 | 3 | 4 | -5 | 50 | 3
Cc1cc(-c2nc(-c3ccncc3)no2)ccc1[N+](=O)[O-] | -2 | 16 | 4 | . | -16 | -7
Cc1nc2ccc(S(=O)(=O)N(C)CC(=O)NCc3ccc4c(c3)OCO4)cc2s1 | 4 | -12 | 6 | -7 | . | 8
Cc1ccc(C(=O)N2CCCC(Nc3ccc(C)c(C)c3)C2)c(=O)[nH]1 (centres undefined) | 0 | 31 | -5 | . | 0 | 2
COC(=O)c1ccc(CNC(=O)Cn2cnc(C(=O)Nc3ccc(C)c(C)c3)n2)cc1 | -2 | . | . | . | . | .

Source: PubChem BioAssay
